procasp3 activ – activators of human procaspase-3 D3A mutant, primary screen, biochemical, absorbance, PC-3 D3A mutant, single concentration | activation, % at 8.5 µM | recombinant procaspase-3 D3A, Ac-DEVD-pNA absorbance 405 nm | actives 0.11% (n = 330,000);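 active = activation above the mean of all tested compounds plus 3 SD, cut at about 21% in these data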
Target sequence (P42574 whole entry D9A/D28A/D175A): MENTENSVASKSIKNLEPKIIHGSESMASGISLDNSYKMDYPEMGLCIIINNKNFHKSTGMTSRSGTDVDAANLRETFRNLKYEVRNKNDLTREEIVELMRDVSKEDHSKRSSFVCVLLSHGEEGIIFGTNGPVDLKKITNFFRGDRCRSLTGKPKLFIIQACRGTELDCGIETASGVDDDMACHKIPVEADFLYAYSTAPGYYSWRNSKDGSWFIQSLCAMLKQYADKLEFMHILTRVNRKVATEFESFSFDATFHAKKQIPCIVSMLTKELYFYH
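Assay system: Procaspase-3 D3A mutant, all three cleavage aspartates alanine. Buffer or medium: Zinc-free HEPES saline buffer with Triton X-100. Times: 1 h compound preincubation, 2 h substrate hydrolysis at 25 °C. Measured by: 405 nm absorbance of p-nitroaniline, reads at 0 and 120 min. Read-out basis: percent activation relative to control range. Replicates: singlicate.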
CHT block – inhibitors of human choline transporter CHT | B-score at 10 µM | High affinity choline transporter 1 (Homo sapiens), Q9GZV3 | actives 0.86% (n = 310,000) | CHT-expressing cells, membrane potential dye, choline response; hits give low values | AID 488975, 2010;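 active = B-score over 3 SD under the library average, and starting fluorescence ratio not unusually high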;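 note: choline stimulus applied at its EC90 after an EC20 pre-addition; B-score computed on integrated fluorescence ratio after choline addition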
proCasp7 act – procaspase-7 activators, primary screen, counter-screen for procaspase-3 activator project, biochemical, absorbance, HTS, human; actives 0.093% (n = 330,000); activation, % at 8.5 µM; Caspase-7 (Homo sapiens), P55210; recombinant procaspase-7, Ac-DEVD-pNA absorbance 405 nm; D23A/D198A/D206A triple mutant, cannot self-cleave; scale: DMSO 0, 5 µM enzyme 100; AID 463210, 2010;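 active = percent activation above the screen-wide mean plus 3 SD, cut at about 25% in these data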
Target sequence (P55210 whole entry D23A/D198A/D206A): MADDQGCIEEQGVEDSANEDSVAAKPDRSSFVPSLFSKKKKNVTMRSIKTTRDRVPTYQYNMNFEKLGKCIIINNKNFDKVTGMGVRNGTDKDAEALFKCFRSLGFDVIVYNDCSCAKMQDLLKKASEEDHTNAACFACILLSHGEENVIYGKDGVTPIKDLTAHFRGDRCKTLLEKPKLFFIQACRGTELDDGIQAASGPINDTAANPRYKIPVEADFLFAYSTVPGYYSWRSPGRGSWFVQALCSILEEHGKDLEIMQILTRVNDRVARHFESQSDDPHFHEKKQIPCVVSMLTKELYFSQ
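Test system: Procaspase-7 triple mutant (PC-7 D3A). Also added: Ac-DEVD-pNA substrate, 400 µM as added. Schedule: 1 h enzyme–compound preincubation and 2 h substrate reaction, both 25 °C. Signal: p-Nitroaniline absorbance at 405 nm, read at 0 and 120 min. Control set: low DMSO alone, high DMSO plus 5 µM PC-7.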
CHT allo act – CHT positive allosteric modulators, primary screen, cell-based, membrane potential dye, choline EC20 | actives 0.49% (n = 310,000) | CHT-expressing cells; hits give high values; LV-AA mutant CHT in HEK293 cells | High affinity choline transporter 1 (Homo sapiens), Q9GZV3 | B-score at 10 µM;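 active = initial fluorescence not abnormally high and integrated response B-score, plate-corrected, over 3 SD above library mean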
CHT block conf – CHT inhibitors, confirmation, cell-based, membrane potential dye, duplicate. shares compounds with CHT block. CHT-expressing cells, choline membrane potential dye; LV-to-AA substituted CHT, HEK293 cells. CHT activity remaining % of control (hits give low values), % at 10 µM. actives 70% (n = 2,400). AID 493221, 2011;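 active = choline transporter activity left, mean of duplicates at 10 µM, below buffer-only control mean minus 3 SD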;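 note: depolarization triggered by choline at its EC90 following an EC20 pre-addition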
HEK293 MPD ctr – membrane potential effects in parental HEK293, counter-screen for CHT inhibitor project, cell-based, membrane potential dye; actives 4% (n = 2,400); choline response; active = decrease or increase beyond buffer ±3SD; shares compounds with CHT block; membrane potential ratio readout (active if shifted either direction beyond buffer ±3SD; no single direction) at 10 µM;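 note: parental cells lack the transporter so any hit is non-specific; ratio is peak minus trough fluorescence over baseline after EC90 choline challenge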
Numbers stand for hits. Rows were chosen to be rich in hits. Some 1.3% of all compounds tested hit in one or more screens of this group.

CCOC(=O)c1c(C)[nH]c(C(=O)OCC(=O)N(C)CC(=O)Nc2ccccc2Cl)c1C was read as procasp3 activ inactive, CHT block inactive, proCasp7 act inactive and CHT allo act inactive.
For FC(F)(F)c1cccc(-c2nc3nc(Cl)c(Cl)nc3[nH]2)c1 the results were procasp3 activ inactive, CHT block -7.8, proCasp7 act inactive, CHT allo act inactive, CHT block conf 50% and HEK293 MPD ctr inactive.
For CCn1c(SCC(=O)NCC(=O)Nc2ccc(F)cc2)nnc1-c1cccs1 the results were procasp3 activ inactive, CHT block -6, proCasp7 act inactive, CHT allo act inactive, CHT block conf inactive and HEK293 MPD ctr inactive.
For O=C(NCC(c1ccco1)N1CCCC1)c1cccc(NS(=O)(=O)c2ccc(Br)cc2)c1 (stereo not given) the results were procasp3 activ inactive, CHT block inactive, proCasp7 act inactive and CHT allo act inactive.
NNC(=O)Cn1nc(Cc2ccccc2)n(N)c1=O was read as procasp3 activ inactive and proCasp7 act inactive.
Screening COc1ccc(S(=O)(=O)N2CCSCC2)cc1C(N)=O returned procasp3 activ inactive, CHT block inactive, proCasp7 act inactive and CHT allo act inactive.
Cc1ccc(N(C)C(=O)CC(C)S(=O)(=O)c2ccc3c(c2)NC(=O)CO3)cc1 (stereo not given) was read as procasp3 activ inactive, CHT block -5.7, proCasp7 act inactive, CHT allo act inactive, CHT block conf inactive and HEK293 MPD ctr inactive.
Screening O=C(CSc1ncnc2c1nnn2Cc1ccccc1)NC1CCCC1 returned procasp3 activ inactive, CHT block inactive, proCasp7 act inactive and CHT allo act inactive.
For O=C(NC1CCCCC1)C(c1ccc2ncccc2c1)N(Cc1ccc(F)cc1)C(=O)c1ccc2c(c1)OCCO2 (stereo not given) the results were procasp3 activ inactive, CHT block -7.5, proCasp7 act inactive, CHT allo act inactive, CHT block conf 65% and HEK293 MPD ctr inactive.
For Nc1ncnc2c1ncn2[C@@H]1O[C@H](CNCc2ccccc2OCc2ccc(Cl)cc2Cl)[C@@H](O)[C@H]1O the results were procasp3 activ inactive and proCasp7 act inactive.
Cn1c(N2CCOCC2)c(/C=N/OC(=O)c2ccc(F)cc2)c2ccccc21 was read as procasp3 activ inactive, CHT block -7.4, proCasp7 act inactive, CHT allo act inactive, CHT block conf 44% and HEK293 MPD ctr inactive.
For CC(CCc1ccccc1)NC(=O)CCNS(=O)(=O)c1ccccc1C(F)(F)F (stereo not given) the results were procasp3 activ inactive and proCasp7 act inactive.
`N#Cc1nc(Cc2cccc3ccccc23)oc1NCCCn1ccnc1` gave procasp3 activ inactive, CHT block inactive, proCasp7 act inactive and CHT allo act inactive.
For O=[N+]([O-])c1c(Nc2ccccc2O)cc(Cl)c2nonc12 the results were CHT block -8.5, CHT allo act inactive, CHT block conf 38% and HEK293 MPD ctr inactive.
For CCCOc1ccccc1C(=O)N(Cc1ccc(C)o1)C1CCS(=O)(=O)C1 (stereo not given) the results were procasp3 activ inactive, CHT block inactive, proCasp7 act inactive and CHT allo act inactive.
For CC1=NN(C(=O)CSCc2ccccc2)C(O)(c2ccc(Cl)cc2)C1 (stereo not given) the results were procasp3 activ inactive, CHT block -6.5, proCasp7 act inactive, CHT allo act inactive, CHT block conf inactive and HEK293 MPD ctr inactive.
Screening CC(C)c1ccc(S(=O)(=O)N2CCC(C(=O)NCC3(N(C)C)CCCCC3)CC2)cc1 returned procasp3 activ inactive, CHT block -6.05, proCasp7 act inactive, CHT allo act inactive, CHT block conf 21.9% and HEK293 MPD ctr inactive.
`CC(C)c1cc(O)c(-c2ccccc2)c(=O)n1-c1ccc(Cl)cc1` gave procasp3 activ inactive, CHT block -5, proCasp7 act inactive, CHT allo act inactive, CHT block conf inactive and HEK293 MPD ctr inactive.
OCCCNC(=S)Nc1ccc2nc(-c3ccccn3)c(-c3ccccn3)nc2c1 was read as procasp3 activ inactive, CHT block inactive, proCasp7 act inactive and CHT allo act inactive.
For CCCCCc1ccc(OCCC[n+]2ccccc2)c(CCCCC)c1 the results were procasp3 activ inactive, CHT block -15, proCasp7 act inactive, CHT allo act inactive, CHT block conf -5.5% and HEK293 MPD ctr inactive.
`CCCCc1nc(NCCO)c(C#N)c2c1CCCC2` gave procasp3 activ inactive, CHT block -5.9, proCasp7 act inactive, CHT allo act inactive, CHT block conf inactive and HEK293 MPD ctr inactive.
`N#Cc1c(SCc2ccc(Cl)cc2)sc(C(=O)c2ccccc2)c1N` gave procasp3 activ inactive, CHT block inactive, proCasp7 act inactive and CHT allo act inactive.
Screening CC1=NC(C)(C)Cc2c(C)cccc21 returned procasp3 activ inactive, CHT block inactive, proCasp7 act inactive and CHT allo act inactive.
Screening CCN(CC)CCCC(C)NC(=O)c1c(NC(=O)c2ccccc2)sc2c1CCCC2 (stereo not given) returned procasp3 activ inactive, CHT block -7.6, proCasp7 act inactive, CHT allo act inactive, CHT block conf 39% and HEK293 MPD ctr inactive.
`CCN(CC)CCCNC(=O)c1cn(CC)c2ccc(S(=O)(=O)N(C)C3CCCCC3)cc2c1=O` gave procasp3 activ inactive, CHT block -5.7, proCasp7 act inactive, CHT allo act inactive, CHT block conf 61% and HEK293 MPD ctr inactive.
CN1CCN(Cc2ccc(Sc3ccc(Cl)cc3)c([N+](=O)[O-])c2)CC1 was read as procasp3 activ inactive, CHT block -5.1, proCasp7 act inactive, CHT allo act inactive, CHT block conf 61% and HEK293 MPD ctr inactive.
Screening O=C(COc1ccc(Cl)cc1Br)Nc1nnc(C2CC2)s1 returned procasp3 activ inactive and proCasp7 act inactive.
For C/C(=N\NC(=O)c1c(C)nc2ccccn12)c1ccc(C(C)(C)C)cc1 the results were procasp3 activ inactive, CHT block inactive, proCasp7 act inactive and CHT allo act inactive.

Bioassay records (PubChem)
